Measured values from ChEMBL document CHEMBL4052819 (2017).
In brackets after ≈: the same amount, converted by molar mass. Activity calls are given as the source filed them. The calls are words filed in the database; no cut-off is given here. Non-standard residues stand in square brackets, D forms with d. Residues, ends and D or L forms follow the SMILES beside them. *: point of attachment. Heptanoyl = CCCCCCC(=O)*; Dab = NCC[C@H](N)C(=O)O

Columns and labels:
Type in all cases: functional
Staphylococcus aureus [1] = assay: Antibiofilm activity against methicillin-resistant Staphylococcus aureus LAC established catheter-associated biofilm model at 20 times MIC after 72 hrs relative to control
Staphylococcus aureus [2] = assay: Bactericidal activity against methicillin-resistant Staphylococcus aureus ATCC 43300; settings: read-out: MBC99.9
How it was run: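 MBC taken at the end of the MIC test: 50 μL from each well without visible growth plated on tryptic soy agar. MBC = lowest concentration giving ≥99.9% reduction in viable cells relative to the initial inoculum. Three independent experiments, one replicate each.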

Klebsiella pneumoniae [3] = assay: Antibacterial activity against Klebsiella pneumoniae ATCC 13883 after 18 to 20 hrs by broth microdilution method
Staphylococcus aureus [4] = assay: Bactericidal activity against Staphylococcus aureus ATCC 29213; settings: read-out: MBC99.9
How it was run: (§1)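 MBC from MIC plates at end point: 50 μL from each well with no visible growth plated on tryptic soy agar and counted. MBC taken as lowest concentration giving ≥99.9% fall in viable count relative to initial inoculum. Three independent experiments, one replicate each.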

Staphylococcus aureus [5] = assay: Antibacterial activity against Staphylococcus aureus ATCC 29213 after 18 to 20 hrs in presence of 95% serum by broth microdilution method
How it was run: (§2)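 Same microdilution with human serum as medium: compound 2-fold diluted in 100% serum, mixed 1:1 with 90% serum holding ~1.5 × 10^5 CFU/mL, giving 95% serum and final 0.5–64 μg/mL. MIC read as no visible growth after incubation as for the broth test.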

Pseudomonas aeruginosa [6] = assay: Bactericidal activity against Pseudomonas aeruginosa ATCC 27853 after 60 mins in presence of LPS
How it was run: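 P. aeruginosa at ~10^6 CFU/mL in TSB with E. coli O111:B4 LPS (final 10, 25, 50 or 100 μg/mL), then compound at final 16 μg/mL. Incubated 37 °C, 200 rpm, 60 min; survivors counted on TSA. Three independent experiments, one replicate each.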

Enterococcus faecium [7] = assay: Bactericidal activity against Enterococcus faecium ATCC 19434; settings: read-out: MBC99.9; how it was run: as §1
Pseudomonas aeruginosa [8] = assay: Bactericidal activity against Pseudomonas aeruginosa ATCC 27853; settings: read-out: MBC99.9; how it was run: as §1
Pseudomonas aeruginosa [9] = assay: Antibacterial activity against Pseudomonas aeruginosa ATCC 27853 after 18 to 20 hrs by broth microdilution method
How it was run: (§3)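 Broth microdilution in tryptic soy broth: 2-fold dilutions mixed 1:1 with ~1.5 × 10^5 CFU/mL inoculum, final 0.5–32 μg/mL; 37 °C, 18–20 h. MIC taken as lowest concentration giving no visible growth. At least three independent experiments, one replicate each.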

Acinetobacter baumannii [10] = assay: Bactericidal activity against Acinetobacter baumannii ATCC 19606; settings: ATCC 19606 = CIP 70.34 = JCM 6841, read-out: MBC99.9; how it was run: as §1
Staphylococcus aureus [11] = assay: Antibacterial activity against Staphylococcus aureus ATCC 29213 after 18 to 20 hrs by broth microdilution method; how it was run: as §3
Klebsiella pneumoniae [12] = assay: Bactericidal activity against Klebsiella pneumoniae ATCC 13883; settings: read-out: MBC99.9; how it was run: as §1
Escherichia coli [13] = assay: Antibacterial activity against Escherichia coli ATCC 25922 after 18 to 20 hrs by broth microdilution method; how it was run: as §3
Staphylococcus aureus [14] = assay: Antibacterial activity against methicillin-resistant Staphylococcus aureus ATCC 43300 after 18 to 20 hrs by broth microdilution method
How it was run: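 Broth microdilution in tryptic soy broth: 2-fold dilutions mixed 1:1 with ~1.5 × 10^5 CFU/mL bacterial suspension in TSB, final 0.5–32 μg/mL, 37 °C for 18–20 h. MIC = lowest concentration with no visible growth. At least three independent experiments, one replicate each.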

Acinetobacter baumannii [15] = assay: Antibacterial activity against Acinetobacter baumannii ATCC 19606 after 18 to 20 hrs by broth microdilution method; settings: ATCC 19606 = CIP 70.34 = JCM 6841
Escherichia coli [16] = assay: Antibacterial activity against Escherichia coli ATCC 25922 after 18 to 20 hrs in presence of 95% serum by broth microdilution method; how it was run: as §2
Enterococcus faecium [17] = assay: Antibacterial activity against Enterococcus faecium ATCC 19434 after 18 to 20 hrs by broth microdilution method; how it was run: as §3
Escherichia coli [18] = assay: Bactericidal activity against Escherichia coli ATCC 25922; settings: read-out: MBC99.9; how it was run: as §1

| Compound | Activity (Staphylococcus aureus [1]) [%] | MBC (Staphylococcus aureus [2]) [mg/L] | MIC (Klebsiella pneumoniae [3]) [mg/L] | MBC (Staphylococcus aureus [4]) [mg/L] | MIC (Staphylococcus aureus [5]) [mg/L] | Activity (Pseudomonas aeruginosa [6]) | MBC (Enterococcus faecium [7]) [mg/L] | MBC (Pseudomonas aeruginosa [8]) [mg/L] | MIC (Pseudomonas aeruginosa [9]) [mg/L] | MBC (Acinetobacter baumannii [10]) [mg/L] | MIC (Staphylococcus aureus [11]) [mg/L] | MBC (Klebsiella pneumoniae [12]) [mg/L] | MIC (Escherichia coli [13]) [mg/L] | MIC (Staphylococcus aureus [14]) [mg/L] | MIC (Acinetobacter baumannii [15]) [mg/L] | MIC (Escherichia coli [16]) [mg/L] | MIC (Enterococcus faecium [17]) [mg/L] | MBC (Escherichia coli [18]) [mg/L] |
| --- | --- | --- | --- | --- | --- | --- | --- | --- | --- | --- | --- | --- | --- | --- | --- | --- | --- | --- |
| CCCCCCCCCC(=O)N[C@@H](Cc1c[nH]c2ccccc12)C(=O)N[C@@H](CC(N)=O)C(=O)N[C@@H](CC(=O)O)C(=O)N[C@@H]1C(=O)NCC(=O)N[C@@H](CCCN)C(=O)N[C@@H](CC(=O)O)C(=O)N[C@H](C)C(=O)N[C@@H](CC(=O)O)C(=O)NCC(=O)N[C@H](CO)C(=O)N[C@@H]([C@H](C)CC(=O)O)C(=O)N[C@@H](CC(=O)c2ccccc2N)C(=O)O[C@@H]1C [DAPTOMYCIN] | 17 |  |  |  |  |  |  |  |  |  |  |  |  |  |  |  |  |  |
| CCCCCCC(=O)N[C@@H](CCN)C(=O)N[C@@H](Cc1ccccc1)C(=O)N[C@@H](CCN)C(=O)N[C@H](Cc1ccccc1)C(=O)N[C@@H](CC(C)C)C(=O)N[C@@H](CCN)C(=O)N[C@H](CC(C)C)C(=O)N[C@@H](Cc1ccccc1)C(=O)N[C@@H](CO)C(N)=O (Heptanoyl-[Dab]F[Dab][dF]L[Dab][dL]FS-NH2) |  | 8 to 16 (≈ 6.75 to 13.5 µM) | 1 (≈ 0.844 µM) | 8 to 32 (≈ 6.75 to 27 µM) | 32 to 64 | inactive | 16 (≈ 13.5 µM) | 4 (≈ 3.38 µM) | 1 to 2 (≈ 0.844 to 1.69 µM) | 4 (≈ 3.38 µM) | 8 (≈ 6.75 µM) | 2 (≈ 1.69 µM) | 0.5 to 2 (≈ 0.422 to 1.69 µM) | 8 (≈ 6.75 µM) | 2 to 4 (≈ 1.69 to 3.38 µM) | 32 | 8 (≈ 6.75 µM) | 8 to 16 (≈ 6.75 to 13.5 µM) |
